Measured values as given in article PMC9434060 (Heliyon, 2022).

How the values were obtained:
XCGL-1 [1] = assay: Inhibition of XCGL-1 hemagglutination; format: cell-based, Xenopus laevis; settings: pig red blood cells; for inhibition of agglutination: 50 nM XCGL-1, millimolar concentrations; for inhibition of hemagglutination by carbohydrates: 25 nM XCGL-1
Outline: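 Citrated fresh pig red cells, washed in 20 mM HEPES pH 7.5, 150 mM NaCl, 10 mM CaCl2, used as a 2.5% suspension in a Terasaki plate. Two set-ups: carbohydrates at various concentrations with 25 nM lectin; EDTA or galactose at millimolar concentrations with 50 nM lectin. Plates photographed after 1 h.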

His6 XCGL-1 = His6 XCGL-1 (Xenopus laevis, UniProt Q91719); assay: Inhibition of His6 XCGL-1 hemagglutination by carbohydrates; format: cell-based; settings: pig red blood cells, 25 nM XCGL-1
Outline: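 Fresh pig blood collected into sodium citrate tubes. Red cells washed in 20 mM HEPES pH 7.5, 150 mM NaCl, 10 mM CaCl2 and used as a 2.5% suspension. Incubated with 25 nM lectin plus carbohydrate at various concentrations in a Terasaki plate. Agglutination photographed after 1 h. MIC is the minimum carbohydrate concentration inhibiting agglutination.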

XCGL-1 [2] = assay: Competitive elution of XCGL-1 from lactose resin; set-up: species or system Xenopus laevis; settings: carbohydrate 6.5 mM in binding buffer, western blot
Outline: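 Lactose-agarose resin (250 μL) settled in a spin column and washed three times with binding buffer (20 mM HEPES pH 7.5, 150 mM NaCl, 10 mM CaCl2). Protein (250 μL, 0.1 μM) bound for 5 min, then washed three times. Elution with each carbohydrate at 6.5 mM in binding buffer; eluates analysed by western blot.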

Refolded XCGL-1 CRD = assay: Inhibition of refolded XCGL-1 CRD hemagglutination by carbohydrates; format: cell-based, Xenopus laevis; settings: pig red blood cells; for inhibition of hemagglutination at 25 mM: 25 nM XCGL-1, carbohydrate 25 mM; for concentration at which inhibition of hemagglutination was observed: 25 nM XCGL-1
His6 XCGL-1 CRD = assay: Inhibition of His6 XCGL-1 CRD hemagglutination by carbohydrates; format: cell-based, Xenopus laevis; settings: pig red blood cells, 25 nM XCGL-1

Chain of His6 XCGL-1 (Q91719 18-313): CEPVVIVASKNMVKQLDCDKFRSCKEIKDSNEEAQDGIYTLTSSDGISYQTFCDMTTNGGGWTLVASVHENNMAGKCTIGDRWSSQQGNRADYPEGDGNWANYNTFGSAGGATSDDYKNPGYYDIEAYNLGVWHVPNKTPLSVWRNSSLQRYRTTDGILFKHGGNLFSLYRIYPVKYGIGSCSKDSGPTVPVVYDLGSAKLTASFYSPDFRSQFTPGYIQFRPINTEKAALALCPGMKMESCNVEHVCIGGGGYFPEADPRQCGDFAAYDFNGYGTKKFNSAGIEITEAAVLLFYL

| minimum inhibitory concentration (MIC) of hemagglutination (His6 XCGL-1) | minimum inhibitory concentration (MIC) of hemagglutination (His6 XCGL-1 CRD) | Structure (SMILES) | inhibition of hemagglutination by carbohydrates (XCGL-1 [1]) | competitive elution of XCGL-1 bound to lactose resin (XCGL-1 [2]) | further results |
| --- | --- | --- | --- | --- | --- |
|  |  | O=C(O)CN(CCN(CC(=O)O)CC(=O)O)CC(=O)O [EDTA] |  |  | inhibition of agglutination (XCGL-1 [1]): inhibited |
|  |  | CC(=O)N[C@H]1C(O)O[C@H](CO)[C@H](O)[C@@H]1O (stereo partly drawn) [N-acetylgalactosamine, N-acetyl-D-galactosamine] | could not inhibit hemagglutination |  |  |
|  |  | CC(=O)N[C@@H]1[C@@H](O)[C@H](O)[C@@H](CO)O[C@H]1O [N-acetylglucosamine, N-acetyl-D-glucosamine] | could not inhibit hemagglutination |  |  |
|  |  | C[C@H](O)[C@@H](O)[C@@H](O)[C@H](O)C=O [fucose, L-fucose] | could not inhibit hemagglutination |  |  |
| 15 mM | 10 mM | O=C[C@H](O)[C@@H](O)[C@@H](O)[C@H](O)CO [galactose, D-galactose] |  | able to elute XCGL-1 competitively | inhibition of agglutination (XCGL-1 [1]): inhibited; inhibition of hemagglutination at 25 mM (Refolded XCGL-1 CRD): not efficient at inhibiting hemagglutination |
|  |  | OC[C@H]1OC(O)[C@H](O)[C@@H](O)[C@@H]1O (some centres unmarked) [glucose] | could not inhibit hemagglutination |  |  |
| 15 mM | 10 mM | OC[C@H]1O[C@@H](O[C@H]2[C@H](O)[C@@H](O)[C@H](O)O[C@@H]2CO)[C@H](O)[C@@H](O)[C@H]1O [lactose, β-D-Gal-(1→4)-D-Glc] |  | able to elute XCGL-1 competitively | concentration at which inhibition of hemagglutination was observed (Refolded XCGL-1 CRD): > 20 mM |
|  |  | OC[C@H]1OC(O)[C@@H](O)[C@@H](O)[C@@H]1O (stereo partly drawn) [mannose, D-mannose] | could not inhibit hemagglutination |  |  |
| 15 mM | 10 mM | OC[C@H]1O[C@H](OCC2O[C@@H](O)[C@H](O)[C@@H](O)[C@@H]2O)[C@H](O)[C@@H](O)[C@H]1O (stereo partly drawn) [melibiose, α-D-Gal-(1→6)-D-Glc] |  | able to elute XCGL-1 competitively | concentration at which inhibition of hemagglutination was observed (Refolded XCGL-1 CRD): > 20 mM |
| 5 mM | 2.5 mM | CC(=O)N[C@H]1C(O)O[C@H](CO)[C@H](O)[C@@H]1O[C@H]1O[C@H](CO)[C@H](O)[C@H](O)[C@H]1O (stereo partly drawn) [α-D-Gal-(1→3)-D-GalNAc] |  | able to elute XCGL-1 competitively | inhibition of hemagglutination at 25 mM (Refolded XCGL-1 CRD): no inhibition |
